In ChEMBL document CHEMBL5653631, “A Potent and Selective ULK1 Inhibitor Suppresses Autophagy and Sensitizes Cancer Cells to Nutrient Stress” (iScience, 2018):

Experiments:
[1] = target: RAC-alpha serine/threonine-protein kinase (Homo sapiens) (UniProt P31749); assay: Inhibition of human recombinant AKT1 at 40 nM related to control ULK1
In short: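 Radiometric activity assays in a panel of 327 human recombinant kinases, each run in duplicate at one inhibitor concentration. Activity remaining is expressed as percent of vehicle control, and percent inhibition is calculated as 100% minus percent activity remaining.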

[2] = target: SRSF protein kinase 1 (Homo sapiens) (UniProt Q96SB4); assay: Inhibition of human recombinant SRPK1 at 40 nM related to control ULK1
[3] = target: T1, Serine/threonine-protein kinase DCLK3 (Homo sapiens) (UniProt Q9C098); assay: Inhibition of human recombinant DCAMKL3 at 40 nM in presence of ATP by radiometric assay relative to control
T1 sequence (whole entry): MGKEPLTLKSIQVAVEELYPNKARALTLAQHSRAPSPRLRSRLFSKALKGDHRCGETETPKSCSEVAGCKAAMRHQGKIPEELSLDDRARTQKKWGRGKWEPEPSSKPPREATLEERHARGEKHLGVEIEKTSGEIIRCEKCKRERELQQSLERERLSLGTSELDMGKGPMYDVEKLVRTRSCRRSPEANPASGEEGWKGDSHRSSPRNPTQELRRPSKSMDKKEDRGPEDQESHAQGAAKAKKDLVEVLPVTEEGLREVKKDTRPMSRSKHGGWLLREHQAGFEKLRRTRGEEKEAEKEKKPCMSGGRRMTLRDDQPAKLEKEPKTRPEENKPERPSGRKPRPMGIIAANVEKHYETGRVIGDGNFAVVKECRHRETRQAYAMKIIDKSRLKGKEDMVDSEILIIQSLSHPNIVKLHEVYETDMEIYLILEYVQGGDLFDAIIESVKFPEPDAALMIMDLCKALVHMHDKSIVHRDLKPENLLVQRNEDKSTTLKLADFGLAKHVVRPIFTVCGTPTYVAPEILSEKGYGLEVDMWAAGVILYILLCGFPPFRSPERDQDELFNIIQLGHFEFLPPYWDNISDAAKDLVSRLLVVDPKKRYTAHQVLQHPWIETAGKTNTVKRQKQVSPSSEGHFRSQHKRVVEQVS

[4] = target: Fibroblast growth factor receptor 1 (Homo sapiens) (UniProt P11362); assay: Inhibition of human recombinant FGFR1 at 15 nM in presence of ATP by radiometric assay relative to control
Sequence of Fibroblast growth factor receptor 1 (Homo sapiens) (P11362 22-822 limits assumed): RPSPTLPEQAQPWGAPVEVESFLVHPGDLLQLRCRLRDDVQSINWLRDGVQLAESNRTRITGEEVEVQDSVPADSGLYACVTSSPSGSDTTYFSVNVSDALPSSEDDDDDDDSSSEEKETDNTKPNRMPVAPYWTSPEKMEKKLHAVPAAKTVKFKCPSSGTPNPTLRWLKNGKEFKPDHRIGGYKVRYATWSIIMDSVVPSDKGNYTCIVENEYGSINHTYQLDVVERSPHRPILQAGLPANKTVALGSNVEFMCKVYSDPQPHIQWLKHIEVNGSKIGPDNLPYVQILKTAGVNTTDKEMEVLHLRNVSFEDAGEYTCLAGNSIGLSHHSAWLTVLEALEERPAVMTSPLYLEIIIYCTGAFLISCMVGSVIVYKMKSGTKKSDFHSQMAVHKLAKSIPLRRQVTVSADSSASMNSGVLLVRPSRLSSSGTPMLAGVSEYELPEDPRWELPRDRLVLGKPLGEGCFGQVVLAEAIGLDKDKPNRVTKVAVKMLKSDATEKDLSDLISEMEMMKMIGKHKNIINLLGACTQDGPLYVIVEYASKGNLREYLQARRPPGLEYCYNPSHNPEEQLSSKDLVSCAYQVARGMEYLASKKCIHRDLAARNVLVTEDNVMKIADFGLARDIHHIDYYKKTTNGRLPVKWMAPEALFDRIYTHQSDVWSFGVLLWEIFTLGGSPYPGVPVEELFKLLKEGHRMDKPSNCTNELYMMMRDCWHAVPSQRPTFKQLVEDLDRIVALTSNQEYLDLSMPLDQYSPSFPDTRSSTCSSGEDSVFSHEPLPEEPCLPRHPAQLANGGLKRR

[5] = target: T2, Serine/threonine-protein kinase ULK3 (Homo sapiens) (UniProt Q6PHR2); assay: Inhibition of human recombinant ULK3 at 15 nM related to control ULK1
T2 sequence (whole entry): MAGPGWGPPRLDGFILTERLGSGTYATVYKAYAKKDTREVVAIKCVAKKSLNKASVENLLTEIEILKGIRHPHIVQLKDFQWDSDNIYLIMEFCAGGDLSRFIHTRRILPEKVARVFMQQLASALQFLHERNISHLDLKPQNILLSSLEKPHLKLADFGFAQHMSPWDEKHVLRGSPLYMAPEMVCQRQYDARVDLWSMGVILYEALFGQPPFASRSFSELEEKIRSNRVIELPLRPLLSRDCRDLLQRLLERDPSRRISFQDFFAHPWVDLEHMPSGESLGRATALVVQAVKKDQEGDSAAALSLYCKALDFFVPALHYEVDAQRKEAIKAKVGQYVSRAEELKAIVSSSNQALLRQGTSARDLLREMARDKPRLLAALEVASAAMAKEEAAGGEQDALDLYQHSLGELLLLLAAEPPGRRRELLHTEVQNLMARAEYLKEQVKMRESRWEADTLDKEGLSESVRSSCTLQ

[6] = target: Cyclin-dependent kinase 3 (Homo sapiens) (UniProt Q00526); assay: Inhibition of human recombinant CDK3 at 15 nM in presence of ATP by radiometric assay relative to control
Sequence of Cyclin-dependent kinase 3 (Homo sapiens) (Q00526 whole entry, looked up): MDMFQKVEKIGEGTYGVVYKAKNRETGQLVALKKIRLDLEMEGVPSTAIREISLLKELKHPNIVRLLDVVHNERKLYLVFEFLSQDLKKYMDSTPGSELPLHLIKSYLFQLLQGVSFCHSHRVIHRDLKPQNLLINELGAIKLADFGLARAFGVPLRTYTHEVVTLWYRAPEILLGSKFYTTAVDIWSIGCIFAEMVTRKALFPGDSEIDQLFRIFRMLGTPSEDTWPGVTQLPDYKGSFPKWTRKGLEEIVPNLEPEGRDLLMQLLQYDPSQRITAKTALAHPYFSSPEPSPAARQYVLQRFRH

[7] = target: T3, Aurora kinase A (Homo sapiens) (UniProt O14965); assay: Inhibition of human recombinant AurA at 15 nM in presence of ATP by radiometric assay relative to control
T3 sequence (whole entry): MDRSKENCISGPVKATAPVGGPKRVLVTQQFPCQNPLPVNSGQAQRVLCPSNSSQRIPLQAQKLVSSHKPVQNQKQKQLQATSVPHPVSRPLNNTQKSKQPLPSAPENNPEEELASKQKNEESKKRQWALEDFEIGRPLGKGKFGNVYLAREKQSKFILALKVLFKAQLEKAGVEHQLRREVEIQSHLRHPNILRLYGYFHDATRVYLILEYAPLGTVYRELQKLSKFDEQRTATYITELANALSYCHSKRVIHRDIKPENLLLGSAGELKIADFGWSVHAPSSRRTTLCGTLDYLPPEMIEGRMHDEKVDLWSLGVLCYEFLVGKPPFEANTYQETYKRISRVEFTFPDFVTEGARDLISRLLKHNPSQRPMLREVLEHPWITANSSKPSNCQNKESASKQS
In short: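 Panel of 327 recombinant human kinases, each assayed in vitro by radiometric activity assay in duplicate at a single inhibitor concentration per compound, chosen with reference to its ULK1 inhibition. Activity remaining was expressed as percent of vehicle control, and percent inhibition was calculated as 100 minus percent activity remaining.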

[8] = target: Tyrosine-protein kinase ABL2 (Homo sapiens) (UniProt P42684); assay: Inhibition of human recombinant ABL2 at 500 nM in presence of ATP by radiometric assay relative to control
Sequence of Tyrosine-protein kinase ABL2 (Homo sapiens) (P42684 whole entry): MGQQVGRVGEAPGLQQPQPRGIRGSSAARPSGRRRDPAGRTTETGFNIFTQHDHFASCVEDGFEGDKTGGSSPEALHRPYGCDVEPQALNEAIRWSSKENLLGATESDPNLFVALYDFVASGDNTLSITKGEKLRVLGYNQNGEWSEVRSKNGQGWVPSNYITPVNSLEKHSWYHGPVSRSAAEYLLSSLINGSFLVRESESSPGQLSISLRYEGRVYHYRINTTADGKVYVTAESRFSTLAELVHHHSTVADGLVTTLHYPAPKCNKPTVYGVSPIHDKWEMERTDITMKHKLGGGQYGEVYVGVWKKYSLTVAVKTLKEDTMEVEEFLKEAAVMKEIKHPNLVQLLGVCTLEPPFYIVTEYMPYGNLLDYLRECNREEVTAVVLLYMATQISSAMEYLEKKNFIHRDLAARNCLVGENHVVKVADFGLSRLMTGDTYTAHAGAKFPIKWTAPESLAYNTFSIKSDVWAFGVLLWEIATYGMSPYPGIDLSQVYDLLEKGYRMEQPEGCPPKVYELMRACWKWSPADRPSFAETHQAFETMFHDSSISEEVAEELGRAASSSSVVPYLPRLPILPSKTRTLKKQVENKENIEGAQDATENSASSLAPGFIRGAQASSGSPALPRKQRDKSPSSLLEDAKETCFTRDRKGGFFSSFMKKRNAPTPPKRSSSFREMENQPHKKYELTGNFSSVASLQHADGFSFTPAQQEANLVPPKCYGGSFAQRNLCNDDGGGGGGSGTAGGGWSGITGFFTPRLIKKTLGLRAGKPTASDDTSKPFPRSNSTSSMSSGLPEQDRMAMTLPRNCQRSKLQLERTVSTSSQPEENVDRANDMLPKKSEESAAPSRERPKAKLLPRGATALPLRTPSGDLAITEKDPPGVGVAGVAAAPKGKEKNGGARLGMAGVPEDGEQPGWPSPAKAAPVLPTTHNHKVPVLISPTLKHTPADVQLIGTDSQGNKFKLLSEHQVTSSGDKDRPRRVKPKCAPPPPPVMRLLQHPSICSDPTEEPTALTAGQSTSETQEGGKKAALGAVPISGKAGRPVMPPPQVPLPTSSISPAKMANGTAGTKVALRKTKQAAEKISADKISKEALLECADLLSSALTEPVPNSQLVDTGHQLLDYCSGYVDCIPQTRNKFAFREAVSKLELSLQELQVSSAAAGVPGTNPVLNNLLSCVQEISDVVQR
In short: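 Panel of 327 recombinant human kinases in radiometric activity assays, each screened in duplicate at a single inhibitor concentration; percent activity remaining relative to vehicle control, percent inhibition taken as 100 minus activity remaining.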

[9] = target: Serine/threonine-protein kinase Nek4 (Homo sapiens) (UniProt P51957); assay: Inhibition of human recombinant NEK4 at 500 nM in presence of ATP by radiometric assay relative to control
Sequence of Serine/threonine-protein kinase Nek4 (Homo sapiens) (P51957 whole entry, looked up): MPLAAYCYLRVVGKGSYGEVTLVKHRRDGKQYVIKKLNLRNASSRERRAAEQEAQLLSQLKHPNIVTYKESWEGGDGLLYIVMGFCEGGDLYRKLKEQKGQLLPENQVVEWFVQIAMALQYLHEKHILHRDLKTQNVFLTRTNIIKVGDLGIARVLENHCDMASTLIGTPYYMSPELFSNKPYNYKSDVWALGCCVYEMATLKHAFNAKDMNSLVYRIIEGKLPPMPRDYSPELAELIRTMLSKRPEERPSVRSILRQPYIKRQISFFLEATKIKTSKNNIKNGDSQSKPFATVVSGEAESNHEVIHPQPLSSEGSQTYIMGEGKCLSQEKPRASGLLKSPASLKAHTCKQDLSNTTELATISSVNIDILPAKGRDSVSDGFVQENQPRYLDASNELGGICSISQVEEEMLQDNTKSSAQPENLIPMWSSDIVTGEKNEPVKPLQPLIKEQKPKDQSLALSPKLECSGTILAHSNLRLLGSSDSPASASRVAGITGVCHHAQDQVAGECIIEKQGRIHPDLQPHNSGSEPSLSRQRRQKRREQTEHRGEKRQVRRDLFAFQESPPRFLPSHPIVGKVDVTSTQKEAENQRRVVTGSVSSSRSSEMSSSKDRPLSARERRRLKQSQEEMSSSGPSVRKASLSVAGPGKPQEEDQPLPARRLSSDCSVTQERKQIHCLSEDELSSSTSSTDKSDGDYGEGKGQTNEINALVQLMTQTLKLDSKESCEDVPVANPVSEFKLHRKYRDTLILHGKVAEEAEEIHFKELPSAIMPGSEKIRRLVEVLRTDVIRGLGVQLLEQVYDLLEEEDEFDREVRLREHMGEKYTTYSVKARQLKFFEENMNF

[10] = target: Ephrin type-A receptor 5 (Homo sapiens) (UniProt P54756); assay: Inhibition of human recombinant EphA5 at 500 nM in presence of ATP by radiometric assay relative to control
Sequence of Ephrin type-A receptor 5 (Homo sapiens) (P54756 whole entry): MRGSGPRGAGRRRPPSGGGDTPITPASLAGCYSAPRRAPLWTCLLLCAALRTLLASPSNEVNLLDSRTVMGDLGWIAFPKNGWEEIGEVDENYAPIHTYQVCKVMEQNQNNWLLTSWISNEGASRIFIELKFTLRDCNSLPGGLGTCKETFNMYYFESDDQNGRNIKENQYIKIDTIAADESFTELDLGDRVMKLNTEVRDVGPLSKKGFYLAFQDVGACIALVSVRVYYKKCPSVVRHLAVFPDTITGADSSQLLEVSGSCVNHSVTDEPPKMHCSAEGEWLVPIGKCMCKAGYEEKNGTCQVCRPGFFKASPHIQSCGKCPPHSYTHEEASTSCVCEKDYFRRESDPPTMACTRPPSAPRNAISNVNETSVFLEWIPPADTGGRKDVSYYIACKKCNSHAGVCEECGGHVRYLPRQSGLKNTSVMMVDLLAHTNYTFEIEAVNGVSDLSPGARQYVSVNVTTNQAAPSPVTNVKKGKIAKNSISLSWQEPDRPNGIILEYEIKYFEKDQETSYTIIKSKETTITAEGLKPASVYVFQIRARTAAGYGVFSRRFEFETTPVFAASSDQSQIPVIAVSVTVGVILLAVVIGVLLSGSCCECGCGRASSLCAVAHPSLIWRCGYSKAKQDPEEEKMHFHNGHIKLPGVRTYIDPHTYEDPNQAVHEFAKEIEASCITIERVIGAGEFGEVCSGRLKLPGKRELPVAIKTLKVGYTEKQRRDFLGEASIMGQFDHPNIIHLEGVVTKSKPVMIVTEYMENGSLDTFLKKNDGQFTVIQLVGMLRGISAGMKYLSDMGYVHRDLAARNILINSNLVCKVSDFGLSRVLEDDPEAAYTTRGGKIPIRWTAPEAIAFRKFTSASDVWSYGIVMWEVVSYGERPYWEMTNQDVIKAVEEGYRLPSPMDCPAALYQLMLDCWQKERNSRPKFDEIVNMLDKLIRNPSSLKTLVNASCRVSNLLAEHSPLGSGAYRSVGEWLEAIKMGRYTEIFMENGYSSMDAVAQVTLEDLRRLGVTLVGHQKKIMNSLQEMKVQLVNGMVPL

Sequence of RAC-alpha serine/threonine-protein kinase (Homo sapiens) (P31749 whole entry): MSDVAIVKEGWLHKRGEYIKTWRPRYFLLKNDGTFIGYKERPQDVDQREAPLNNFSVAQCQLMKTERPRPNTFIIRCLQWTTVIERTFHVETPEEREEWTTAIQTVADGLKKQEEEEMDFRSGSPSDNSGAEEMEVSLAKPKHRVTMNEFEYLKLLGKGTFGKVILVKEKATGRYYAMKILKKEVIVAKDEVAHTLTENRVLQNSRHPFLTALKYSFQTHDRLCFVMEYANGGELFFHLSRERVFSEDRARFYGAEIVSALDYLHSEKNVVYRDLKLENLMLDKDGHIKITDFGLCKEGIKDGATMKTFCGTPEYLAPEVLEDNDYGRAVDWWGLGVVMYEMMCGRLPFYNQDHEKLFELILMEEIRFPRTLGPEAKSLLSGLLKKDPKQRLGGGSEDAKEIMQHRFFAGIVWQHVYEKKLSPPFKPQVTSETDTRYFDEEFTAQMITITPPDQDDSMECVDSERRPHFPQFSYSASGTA

A fold change (FC) [1] of 0, a fold change (FC) [2] of 0.14 and an inhibition [3] of 2% were found for `O=C(N[C@@H](C1CC1)C(F)(F)F)c1cc(-c2cnn3cc(-c4ccc(F)cc4)cnc23)cs1` in this work.

An inhibition [4] of 0%, a fold change (FC) [5] of 0.45 and an inhibition [6] of 5% were found for `CC(C)[C@H](NC(=O)c1cc(-c2cnn3cc(-c4ccc(OCCN5CCCCC5)cc4)cnc23)cs1)C(F)(F)F` in this work. The inhibition [7] was 13%.

An inhibition [8] of 21%, an inhibition [9] of 23% and an inhibition [10] of 19% were found for `CNC(=O)c1ccccc1Oc1nc(Nc2cc(OC)c(OC)c(OC)c2)ncc1Br` in this work.
